Assay results: PMC2824925 (Clinical pharmacology and therapeutics, 2009)
“Also recorded” adds a separate entry of the source. *1 amine or outer side, *2 acyl side, *3 side chain or, on linkers, in order; H or OH if unused. Where a SMILES comes first, the peptide text is derived from it. Bridges are numbered along the chain shown (N, C = ends). [ ]: non-standard residue; d: D form. The star is where a group is joined. hTyr(3S-OH,4S-OH,3'-OSO3H) = N[C@H](C(=O)O)[C@H](O)[C@@H](O)c1ccc(O)c(OS(=O)(=O)O)c1; Orn(4R-OH,5R-OH) = O=C([C@H](C[C@@H](O)[C@@H](O)N[*:3])N[*:1])[*:2]; Pro(3S-OH,4S-Me) = C[C@H]1CN[C@H](C(=O)O)[C@H]1O; X1 = CCCCCOc1ccc(-c2cc(-c3ccc(C(=O)*)cc3)no2)cc1; Gln(3R-OH) = NC(=O)C[C@@H](O)[C@H](N)C(=O)O; Hyp = O=C(O)[C@@H]1C[C@@H](O)CN1

Columns and labels:
[1] = infants weighing > 1,000 g, single dose 0.75, 1.5 or 3.0 mg/kg; cited from earlier work
[2] = Plasma pharmacokinetics of repeat-dose intravenous micafungin in young infants; type: in vivo, human; conditions: for AUC(0-t): log-linear method; for Vd: Vdss/wt
Summary of the method: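 Infants aged >48 h to day of life 120 with suspected candidaemia or invasive candidiasis got test compound by 1-h IV infusion every 24 h. Blood samples (50–100 μl; ≤500 μl total, away from infusion site) were taken around the day-4 dose: pre-dose, end of infusion, and 2–4, 8–12 and 20–24 h. Plasma was measured by LC-MS/MS (LLOQ 0.05 μg/ml). Analysis was non-compartmental: CLss = dose/AUC0–24, AUC by log-linear method, observed Tmax.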

[3] = Safety and tolerability of repeat-dose micafungin in young infants; type: in vivo, human
Summary of the method: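 Multicentre open-label study: 7 mg/kg/day (≥1,000 g) or 10 mg/kg/day (<1,000 g) by 1-h IV infusion every 24 h for 4–5 days. Safety set: infants given ≥1 dose. Physical exams, haematology, serum chemistry and vital signs were taken at screening (≤72 h pre-dose) and until 72 h after the last dose. Investigators graded AEs for severity and drug relationship; treatment-emergent AEs counted through 72 h post-dose.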

[4] = febrile neutropenic pediatric patients, Phase I; cited from earlier work
[5] = adults, cited from earlier work
[6] = overall (7 and 10 mg/kg/day groups), day 4, n=12

Compound: CCCCCOc1ccc(-c2cc(-c3ccc(C(=O)N[C@H]4C[C@@H](O)[C@@H](O)NC(=O)[C@@H]5[C@@H](O)[C@@H](C)CN5C(=O)[C@H]([C@H](O)CC(N)=O)NC(=O)[C@H]([C@H](O)[C@@H](O)c5ccc(O)c(OS(=O)(=O)O)c5)NC(=O)[C@@H]5C[C@@H](O)CN5C(=O)[C@H]([C@@H](C)O)NC4=O)cc3)no2)cc1 [micafungin] (X1-[Orn(4R-OH,5R-OH)]T[Hyp][hTyr(3S-OH,4S-OH,3'-OSO3H)][Gln(3R-OH)][Pro(3S-OH,4S-Me)]; lactam 1-C)
- Micafungin clearance rate [1]: 0.65 mL/min/kg
- Median total body clearance adjusted for weight, lower in infants ≥ 1,000 g than in infants < 1,000 g ([2]; 7 mg/kg/day (≥ 1,000 g) vs 10 mg/kg/day (< 1,000 g)): 21%
- AUC0–24 of a single infant (highest observed) ([2]; 7 mg/kg/day group, subject 4, weight 4.5 kg, single infant): 643.2 µg·h/mL
- CLss/wt, median (range) ([2]; 7 mg/kg/day, IV, day 4, infants ≥ 1,000 g, n=6): 0.4 (0.2–0.6) ml/min/kg
- Tmax, median (range) ([2]; 10 mg/kg/day, 1-h IV infusion, day 4, infants < 1,000 g, n=6): 1.1 (1.0–1.1) h
- CLss/wt, median (range) ([2]; 10 mg/kg/day, IV, day 4, infants < 1,000 g, n=6): 0.6 (0.4–0.8) ml/min/kg
- CLss, median (range) ([2]; 10 mg/kg/day, IV, day 4, infants < 1,000 g, n=6, dose/AUC0–24): 0.4 (0.2–0.5) ml/min
- AUC(0-t) ([2]; human, plasma, iv, 7 mg/kg/day, AUC0–24, mean (SD), 7 mg/kg/day, 1-h IV infusion, day 4, infants ≥ 1,000 g, n=6, plasma, SD): 308 µg·h/mL
- AUC(0-t) ([2]; human, plasma, iv, 7 mg/kg/day, AUC0–24, median (range), 7 mg/kg/day, 1-h IV infusion, day 4, infants ≥ 1,000 g, n=6, plasma): 258 µg·h/mL
- clearance ([2]; human, plasma, iv, 7 mg/kg/day, CLss, mean (SD), 7 mg/kg/day, IV, day 4, infants ≥ 1,000 g, n=6, dose/AUC0–24, SD): 0.9 mL/min
- clearance ([2]; human, plasma, iv, 7 mg/kg/day, CLss, median (range), 7 mg/kg/day, IV, day 4, infants ≥ 1,000 g, n=6, dose/AUC0–24): 0.7 mL/min
- clearance ([2]; human, plasma, iv, 7 mg/kg/day, CLss/wt, mean (SD), 7 mg/kg/day, IV, day 4, infants ≥ 1,000 g, n=6, SD): 0.4 mL/min/kg
- clearance ([2]; human, plasma, iv, 7 mg/kg/day, CLss/wt, median (range), 7 mg/kg/day, IV, day 4, infants ≥ 1,000 g, n=6): 0.45 mL/min/kg
- Vd ([2]; human, plasma, iv, 7 mg/kg/day, mean (SD), 7 mg/kg/day, IV, day 4, infants ≥ 1,000 g, n=6, SD): 0.391 L/kg
- Vd ([2]; human, plasma, iv, 7 mg/kg/day, median (range), 7 mg/kg/day, IV, day 4, infants ≥ 1,000 g, n=6): 0.341 L/kg
- AUC(0-t) ([2]; human, plasma, iv, 10 mg/kg/day, AUC0–24, median (range), 10 mg/kg/day, 1-h IV infusion, day 4, infants < 1,000 g, n=6, plasma): 291 µg·h/mL
- clearance ([2]; human, plasma, iv, 10 mg/kg/day, CLss, mean (SD), 10 mg/kg/day, IV, day 4, infants < 1,000 g, n=6, dose/AUC0–24, SD): 0.4 mL/min
- clearance ([2]; human, plasma, iv, 10 mg/kg/day, CLss/wt, mean (SD), 10 mg/kg/day, IV, day 4, infants < 1,000 g, n=6, SD): 0.6 mL/min/kg
- clearance ([2]; human, plasma, iv, 10 mg/kg/day, CLss/wt, median (range), 10 mg/kg/day, IV, day 4, infants < 1,000 g, n=6): 0.57 mL/min/kg
- Vd ([2]; human, plasma, iv, 10 mg/kg/day, mean (SD), 10 mg/kg/day, IV, day 4, infants < 1,000 g, n=6, SD): 0.51 L/kg
- Vd ([2]; human, plasma, iv, 10 mg/kg/day, median (range), 10 mg/kg/day, IV, day 4, infants < 1,000 g, n=6): 0.543 L/kg
- AUC(0-t) ([2]; human, plasma, iv, AUC0–24, mean (SD), overall (7 and 10 mg/kg/day groups), day 4, n=12, plasma, SD): 308 µg·h/mL
- AUC(0-t) ([2]; human, plasma, iv, AUC0–24, median (range), overall (7 and 10 mg/kg/day groups), day 4, n=12, plasma): 275 µg·h/mL
- clearance ([2]; human, plasma, iv, CLss/wt, mean (SD), overall (7 and 10 mg/kg/day groups), day 4, n=12, SD): 0.5 mL/min/kg
- Tmax ([2]; human, plasma, iv, Tmax, mean (SD), overall (7 and 10 mg/kg/day groups), day 4, n=12, SD): 1.2 h
- Vd ([2]; human, plasma, iv, mean (SD), overall (7 and 10 mg/kg/day groups), day 4, n=12, SD): 0.45 L/kg
- Vd ([2]; human, plasma, iv, median (range), overall (7 and 10 mg/kg/day groups), day 4, n=12): 0.503 L/kg
- CLss/wt, median (range) [2, 6]: 0.5 (0.2–0.8) ml/min/kg
- Tmax, median (range) [2, 6]: 1.1 (1.0–2.1) h
- Allergic or histamine-like reactions, infusion-related toxicity, nephrotoxicity or hepatotoxicity ([3]; 7 and 10 mg/kg/day): no instances
- Changes in AST and ALT from baseline to post-treatment ([3]; 7 and 10 mg/kg/day): minimal
- Renal toxicity / changes in hematology parameters ([3]; 7 and 10 mg/kg/day): no evidence of renal toxicity or significant changes in hematology parameters
- Infants with AEs irrespective of causality ([3]; 7 and 10 mg/kg/day IV, ≥ 4 days, 12/13 infants): 92.3%
- Deaths / discontinuations because of an AE ([3]; 7 and 10 mg/kg/day, 13 infants): No deaths occurred in this study and no patients withdrew prematurely from the study because of an AE; also recorded: No deaths or discontinuations from treatment occurred
- Tolerability ([3]; doses of up to 10 mg/kg/day IV, ≥ 4 days, young infants): well tolerated
- Infants with serious AEs ([3]; four infants of 13, two in each treatment group): 30.8%
- Micafungin clearance in children 2–8 years relative to children ≥ 9 years of age [4]: 1.5–2.0 times higher
- Average AUC ([5]; 150-mg dose): 166.7 µg·h/mL
- AUC values well tolerated [5]: < 600 µg·h/mL
